The values below come from ChEMBL document CHEMBL1140715, “Structure-activity relationships of novel iron chelators for the treatment of iron overload disease: the methyl pyrazinylketone isonicotinoyl hydrazone series” (J Med Chem, 2008).

Bounds are passed on as bounds.

As usually defined, the IC50 is the concentration that gives 50% inhibition. The term logP denotes a log measure of how a compound divides between an organic and an aqueous phase.

Data set [1] is described as follows: Antiproliferative activity against human […] cells by MTT assay. The format is cell-based. Summed up: (§1)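 MTT assay of cell proliferation; MTT colour formation directly proportional to viable cell number counted by Trypan blue staining. IC50 reported as mean ± SD of three experiments.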
In general terms: Tetrazolium assays rely on reduction of a dye to a coloured formazan, in cell work by metabolically active cells.

A short description of data set [2]: Partition coefficient, log P of the compound. The class given is physicochemical. Particulars: octanol/water. Summed up: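 Octanol–water partition coefficient measured spectrophotometrically.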
The subject of a further data set is MRC5. Briefly: Antiproliferative activity against human MRC5 cells by MTT assay. The format is cell-based. Summed up:
as §1

A short description of data set [3]: Induction of intracellular iron mobilization in human […] cells relative to control. The format is functional. Details: concentration or dose not given beside the values. The procedure, abridged:
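SK-N-MC cells prelabeled with 59Fe-Tf (0.75 µM) for 3 h at 37 °C, washed four times with ice-cold PBS, then incubated with chelator (50 µM) for 3 h at 37 °C. Released 59Fe in medium and cell pellet counted by γ-scintillation. Mean ± SD, three experiments, triplicate determinations.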

`O=C(N/N=C/c1ccccn1)c1ccccc1` gave an IC50 in data set [1] of 19.2 µM.
On the same count and under the same terms, the figure for `O=C(NN=C(c1ccccn1)c1ccccn1)c1ccccc1` is 3.04 µM.
Compound `C/C(=N\NC(=O)c1ccncc1)c1cnccn1` [METHYL PYRAZINYLKETONE ISONICOTINOYL HYDRAZONE] displayed a logP in data set [2] of 1.2. The values for the IC50 (in data set [1]; with MRC5) were 5.79 µM and 25.2 µM, respectively. In data set [3], the Activity turned out to be 31%.
The compound `O=C(NN=C(c1ccccn1)c1ccccn1)c1ccc([N+](=O)[O-])cc1` gave an IC50 in data set [1] of 0.26 µM.
With `C/C(=N\NC(=O)c1cccs1)c1cnccn1` [METHYL PYRAZINYLKETONE THIOPHENECARBOXYL HYDRAZONE], the log partition coefficient (logP) in data set [2] came to 2.6. In addition, the IC50 in data set [1] stood at 2.13 µM; in the data set with MRC5, 5.54 µM. The Activity in data set [3] came to 31%.
As to `CC(=O)N(O)CCCCCNC(=O)CCC(=O)N(O)CCCCCNC(=O)CCC(=O)N(O)CCCCCN` [DEFEROXAMINE], the midpoint of inhibition in data set [1], the IC50, lay at 12.1 µM. For the same compound, the Activity in data set [3] came out at 16%.
Regarding `O=C(N/N=C/c1ccccn1)c1ccc(Br)cc1`, the concentration for half-maximal inhibition (IC50) in data set [1] is 17.7 µM.
Compound `O=C(N/N=C/c1c(O)ccc2ccccc12)c1ccncc1` returned an IC50 in data set [1] of 0.83 µM. Also, the Activity in data set [3] is 44%.
In data set [2], `C/C(=N\NC(=O)c1ccc(N)cc1)c1cnccn1` returned a logP of 1.3. Moreover, the results for the half-maximal inhibitory concentration (IC50) (in data set [1]; in the data set on MRC5) were 58.8 µM and more than 80 µM, respectively. Besides, the Activity in data set [3] came out at 34%.
In turn, `O=C(NN=C(c1ccccn1)c1ccccn1)c1ccc(C(F)(F)F)cc1` displayed an IC50 in data set [1] of 0.24 µM.
On the same count and under the same terms, for `O=C(NN=C(c1ccccn1)c1ccccn1)c1cccc(Br)c1` the value was 0.24 µM; for `Nc1ccc(C(=O)N/N=C/c2ccccn2)cc1`, more than 80 µM.
`C/C(=N\NC(=O)c1ccc(C(F)(F)F)cc1)c1cnccn1`: the logP in data set [2] is 2. The results for the concentration for half-maximal inhibition (IC50) (in data set [1]; in the data set with MRC5) were 1.16 µM and 2.09 µM, respectively. Besides, the Activity in data set [3] is 31%.
Taken in the same sequence, the figures for `C/C(=N\NC(=O)c1ccc([N+](=O)[O-])cc1)c1cnccn1` were 2.1, 1.39 µM, 2.87 µM and 31%.
`O=C(N/N=C/c1ccccn1)c1ccncc1` gave a 50% inhibitory concentration (IC50) in data set [1] of more than 80 µM.
Turning to `C/C(=N\NC(=O)c1ccccc1)c1cnccn1` [METHYL PYRAZINYLKETONE BENZOYL HYDRAZONE], the logP in data set [2] is 1.9. For the same compound, the figures for the IC50 (in data set [1]; in the data set on MRC5) were 3.62 µM and 7.04 µM, respectively. Besides, in data set [3], the Activity amounted to 31%.
Compound `O=C(N/N=C/c1ccccn1)c1ccc(O)cc1` gave an IC50 in data set [1] of more than 80 µM.
The compound `C/C(=N\NC(=O)c1ccc(O)cc1)c1cnccn1` yielded a logP in data set [2] of 1.9. For the same compound, the IC50 is 16.8 µM in data set [1] and more than 80 µM in the data set on MRC5. The Activity in data set [3] was 39%.
For the compound `CN(C)C(=S)NN=C(c1ccccn1)c1ccccn1`, the IC50 in data set [1] amounted to 0.001 µM.
`Cc1ncc(CO)c(/C=N/NC(=O)c2ccncc2)c1O` [PYRIDOXAL ISONICOTINOYL HYDRAZONE]: in data set [3], the Activity came out at 40%.
In turn, `O=C(NN=C(c1ccccn1)c1ccccn1)c1ccc(Br)cc1` displayed a concentration for half-maximal inhibition (IC50) in data set [1] of 0.3 µM.
Same read-out and setting: the figure for `O=C(N/N=C/c1ccccn1)c1ccc([N+](=O)[O-])cc1` is 35.5 µM.
`C/C(=N\NC(=O)c1cccc(Br)c1)c1cnccn1` showed a logP in data set [2] of 2.9. In addition, the IC50 in data set [1] was 1.15 µM; in the data set on MRC5 it was 3.12 µM. This compound registered an Activity in data set [3] of 31%.
With `O=C(N/N=C/c1ccccn1)c1cccs1`, half-maximal inhibition in data set [1] (IC50) was put at 22.7 µM.
Consider `C/C(=N\NC(=O)c1ccc(Br)cc1)c1cnccn1`, for which the logP in data set [2] is 2.9. Moreover, the IC50 came out at 1.22 µM in data set [1] and 2.94 µM in the data set on MRC5. In data set [3], this compound yielded an Activity of 31%.
For the compound `O=C(N/N=C/c1ccccn1)c1ccc(C(F)(F)F)cc1`, the IC50 in data set [1] is 22.4 µM.
In data set [1], `NC(=S)N/N=C/c1ncccc1N` [TRIAPINE] displayed an IC50 of 0.66 µM.
